# This is a sample that favours compounds with a hit; in the whole collection about 1.3% have one here.
# HKDC1 inhibitor: HKDC1 hexokinase inhibitors, primary screen, biochemical, fluorescence, uHTS. Q2TB90. recombinant HKDC1, G6PDH/diaphorase resazurin coupled fluorescence. inhibition, % at 20 µM. actives 0.16% (n = 340,000). AID 493160, 2011;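 active = inhibition above about 35% when tested at 20 µM, limit read from the data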;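 also: plate controls were DMSO wells with enzyme for no effect and DMSO wells lacking enzyme for full effect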
# Target sequence (Q2TB90 whole entry, looked up): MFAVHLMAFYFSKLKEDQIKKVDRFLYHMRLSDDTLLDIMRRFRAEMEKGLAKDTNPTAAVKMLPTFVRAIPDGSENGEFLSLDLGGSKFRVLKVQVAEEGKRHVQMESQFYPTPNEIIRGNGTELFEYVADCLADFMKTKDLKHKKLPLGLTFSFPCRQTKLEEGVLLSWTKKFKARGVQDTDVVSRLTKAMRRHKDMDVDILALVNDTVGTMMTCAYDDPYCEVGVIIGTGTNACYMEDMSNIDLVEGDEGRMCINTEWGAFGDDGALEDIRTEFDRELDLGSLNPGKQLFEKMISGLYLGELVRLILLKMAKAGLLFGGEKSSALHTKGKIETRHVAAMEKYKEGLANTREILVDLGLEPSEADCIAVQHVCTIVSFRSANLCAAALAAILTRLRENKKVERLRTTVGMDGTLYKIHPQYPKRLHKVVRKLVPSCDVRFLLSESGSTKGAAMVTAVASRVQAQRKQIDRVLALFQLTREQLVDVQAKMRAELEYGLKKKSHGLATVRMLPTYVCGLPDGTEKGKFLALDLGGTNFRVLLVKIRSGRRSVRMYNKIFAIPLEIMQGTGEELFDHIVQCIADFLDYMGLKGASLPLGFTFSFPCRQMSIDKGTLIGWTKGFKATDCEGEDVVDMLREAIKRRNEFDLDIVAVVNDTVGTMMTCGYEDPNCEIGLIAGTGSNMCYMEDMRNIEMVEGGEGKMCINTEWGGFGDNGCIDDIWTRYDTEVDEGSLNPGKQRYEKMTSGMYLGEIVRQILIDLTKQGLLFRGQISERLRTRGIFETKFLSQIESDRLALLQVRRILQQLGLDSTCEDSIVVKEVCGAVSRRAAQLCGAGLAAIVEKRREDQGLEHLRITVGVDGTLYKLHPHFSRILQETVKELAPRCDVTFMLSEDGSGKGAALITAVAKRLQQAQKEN
#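 Test system: recombinant HKDC1 (HK5) hexokinase enzyme, produced in-house; Amount: enzyme 5 µg/mL final; Buffer or medium: Tris pH 8.0 buffer with MgCl2, Tween-20, BSA, BME; Reagent: glucose and ATP substrates; Doses: 20 µM test compound, 1% DMSO; Incubation: 90 min reaction incubation at room temperature, dark; Detection: resorufin fluorescence at 613 nm.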
# Diaph act CS: compounds boosting diaphorase resazurin reduction – biochemical, uHTS, resorufin fluorescence, counter-screen for diaphorase-coupled primary assays, primary screen; Diaphorase/resazurin coupled assay, 16 min; stronger effect = higher value; 1 = vehicle wells, 0 = NADH-free wells; activation factor at 20 µM; actives 0.005% (n = 190,000);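 active = diaphorase activity raised at least twofold by the compound at 20 µM; inactive = activation factor below 2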
#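 Assay system: Purified diaphorase enzyme from Clostridium kluyveri | Amount: Enzyme 0.07 U/mL final | Dosing: Compound 20 µM once, DMSO 1% | Timing: 16 min reaction at room temperature | Detection: Fluorescence, excitation 544 nm and emission 590 nm | Evaluation: Higher resorufin formation from activation or reduction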
# Diaph inh CS: diaphorase inhibitors and chemical oxidizers, primary screen, counter-screen for diaphorase-coupled primary assays, biochemical, uHTS, resorufin fluorescence; diaphorase resazurin-to-resorufin fluorescence, NADH, 16 min; bacterial (C. kluyveri) enzyme, not human; inhibition, % at 20 µM; actives 0.69% (n = 190,000);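 active = primary screen inhibition at 20 µM above a set limit, cut at about 50% in these data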;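 also: plate controls were DMSO with full reaction for no effect and wells lacking NADH for full effect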
#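 controls = No-NADH positive control and DMSO neutral control | system = Clostridium kluyveri diaphorase enzyme | timing = reaction incubation of 16 min at room temperature | signal = resorufin fluorescence 544/590 nm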
# G6PDH CS: L. mesenteroides G6PDH inhibitors, counter-screen for G6PDH-coupled screening assays, biochemical, Leuconostoc mesenteroides enzyme; glucose-6-phosphate dehydrogenase [Leuconostoc mesenteroides]; Purified L. mesenteroides G6PDH, diaphorase/resazurin coupled fluorescence, 45 min; inhibition, % at 5 µM; actives 0.12% (n = 200,000); in the data active = inhibition above about 50%
# PfGluPho inh: PfG6PD enzyme inhibitors, primary screen, biochemical, fluorescence intensity, uHTS; PfGluPho enzyme, NADPH resazurin-diaphorase fluorescence; inhibition, % at 20 µM; actives 0.78% (n = 350,000); AID 504690, 2011;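 active = inhibition reaching at least a set limit at 20 µM in the primary screen, cut at about 59% in these data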;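 also: 0% = DMSO wells with substrate and 100% = DMSO wells lacking glucose-6-phosphate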
# PfG6PD confirm: PfG6PD inhibitors, hit retest, confirmation, biochemical, fluorescence intensity, single concentration; shares compounds with PfGluPho inh; recombinant PfGluPho, NADPH-diaphorase-resazurin fluorescence; inhibition, % at 20 µM; actives 34% (n = 2,400); AID 504753, 2011;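 active = inhibition of at least 50% at 20 µM in any single replicate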;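 also: 0% = DMSO with substrate and 100% = DMSO lacking glucose-6-phosphate substrate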
# Diaph ctr 10uM: diaphorase inhibitors and chemical oxidizers, confirmation, counter-screen for P. falciparum G6PD inhibitor project, biochemical, fluorescence intensity, 10 µM NADPH; AID 504862, 2011; shares compounds with PfGluPho inh; actives 39% (n = 820); diaphorase-coupled resazurin reduction, NADPH 10 uM; inhibition, % at 20 µM;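 active = average inhibition reaching 50% or more with the compound at 20 µM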;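 also: resorufin red fluorescence formed as diaphorase reduces resazurin using NADPH; 0% = DMSO with enzyme and 100% = DMSO without enzyme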
# Diaphorase 30uM: diaphorase inhibitors and chemical oxidizers, confirmation, counter-screen for P. falciparum G6PD inhibitor project, biochemical, fluorescence intensity, 30 µM NADPH; shares compounds with PfGluPho inh; inhibition, % at 20 µM; Diaphorase/resazurin coupled assay, resorufin fluorescence; AID 504863, 2011; actives 29% (n = 820);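 active = inhibition averaging 50% or more, tested at 20 µM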;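 also: 0% = DMSO with enzyme and 100% = DMSO wells lacking diaphorase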
# * marks the source's active call; other numbers are inactive results; · = not tested or not shown.
SMILES,HKDC1 inhibitor,Diaph act CS,Diaph inh CS,G6PDH CS,PfGluPho inh,PfG6PD confirm,others
O=S(=O)(NNc1ncc(C(F)(F)F)cc1Cl)c1ccc(F)cc1F,-1,·,·,·,65*,42,
COc1ccc(-n2c(C)cc(C(=O)CN3C(=O)c4ccccc4C3=O)c2C)cc1,0,0.9,7,-2,12,·,
CN(C(=O)Nc1ccccc1)C1CCS(=O)(=O)C1 (centres undefined),-1,0.9,8,7,-2,·,
C=CCNC(=O)c1sc(=S)n(-c2ccc(C(=O)OCC)cc2)c1N,-11,0.9,10,22,68*,34,
Cc1nc(N2CCC3(CC2)OCCO3)c2nnn(Cc3ccccc3F)c2n1,-4,1,2,17,61*,31,
CC(C)n1c2ccccc2c2cc([N+](=O)[O-])ccc21,-9,0.8,17,-2,26,·,
Cc1ccc(-c2csc(NC(=O)c3ccc(F)cc3)c2C(=O)O)cc1,22,·,·,·,88*,44,
COc1ccc(C(=O)C(c2ccccc2)N2CCOCC2)cc1 (centres undefined),2,1.1,-13,10,-21,·,
S=c1[nH]nc(Nc2ccc(Cl)cc2)s1,-2,·,·,·,65*,36,
O=C(NCCN1CCCCC1)c1ccc(=O)oc1,-6,1.1,-6,12,-15,·,
O=C1OC2(c3ccccc31)c1ccccc1-c1ccccc12,3,·,·,·,84*,31,
COc1ccc(C(=O)NC(C)c2csc(C)n2)cc1OC1CCN(C(C)=O)CC1 (centres undefined),-1,·,·,·,-3,·,
COC(=O)c1c(C)n(-c2ccccc2)c2ccc(O)cc12,20,0.8,23,5,63*,28,
COC(=O)Cc1ccc(NC(=S)NC(C)(C)C)cc1,5,1,4,12,-8,·,
CC(C)c1nnc(NC(=O)c2sc3ccccc3c2Cl)s1,-4,1,5,7,64*,63*,Diaph ctr 10uM=39;Diaphorase 30uM=36
Cc1ccc(C(=O)Nc2nnc(S(=O)(=O)N3CCCCCC3)s2)cc1,-1,·,·,·,68*,6,
Cn1c(=O)c2c([nH]c(=S)n2CCCc2ccccc2)n(C)c1=O,-6,·,·,·,68*,53*,Diaph ctr 10uM=-34;Diaphorase 30uM=-26
CCNC(=O)NC(=O)COC(=O)c1ccccc1SCC(=O)NC(=O)NCC,-1,0.9,7,11,59*,32,
Cc1ccc2cc3cc(C(=O)NCCCN4CCCC4=O)oc3nc2c1,0,·,·,·,13,·,
COc1cc(-c2nnc(-c3cc(OC)c(OC)c(OC)c3)o2)cc(OC)c1OC,-6,0.9,14,1,10,·,
O=C(O)c1ccc(CNC(=O)c2ccccc2NC(=O)c2ccc([N+](=O)[O-])cc2)cc1,-2,1,3,4,-16,·,
CC(C)c1nnc(NC(=O)c2ccc3ccccc3c2)s1,-2,·,·,·,74*,30,
CNC(=O)c1c(NC(=O)c2cccc(C)c2)sc2c1CCC2,6,·,·,·,38,·,
CC(C)N=C(NC#N)SCc1ccccc1,-1,1,-3,-1,4,·,
Cc1nnc(N/N=C/c2ccc(-c3ccc(Br)cc3)o2)n1N,5,0.9,15,9,61*,48,
